Data reported in ChEMBL document CHEMBL1143528, “Kinesin spindle protein (KSP) inhibitors. Part 1: The discovery of 3,5-diaryl-4,5-dihydropyrazoles as potent and selective inhibitors of the mitotic kinesin KSP” (Bioorg Med Chem Lett, 2005).
pIC50: −log10 of the molar value.

Legend:
[1] = molecular target: T1, Kinesin-like protein KIF11 (Homo sapiens, UniProt P52732); test: In vitro inhibitory concentration towards kinesin spindle protein activity of ATP hydrolysis in the presence of microtubules measured by ATPase assay (n=3)
T1 sequence (P52732 whole entry): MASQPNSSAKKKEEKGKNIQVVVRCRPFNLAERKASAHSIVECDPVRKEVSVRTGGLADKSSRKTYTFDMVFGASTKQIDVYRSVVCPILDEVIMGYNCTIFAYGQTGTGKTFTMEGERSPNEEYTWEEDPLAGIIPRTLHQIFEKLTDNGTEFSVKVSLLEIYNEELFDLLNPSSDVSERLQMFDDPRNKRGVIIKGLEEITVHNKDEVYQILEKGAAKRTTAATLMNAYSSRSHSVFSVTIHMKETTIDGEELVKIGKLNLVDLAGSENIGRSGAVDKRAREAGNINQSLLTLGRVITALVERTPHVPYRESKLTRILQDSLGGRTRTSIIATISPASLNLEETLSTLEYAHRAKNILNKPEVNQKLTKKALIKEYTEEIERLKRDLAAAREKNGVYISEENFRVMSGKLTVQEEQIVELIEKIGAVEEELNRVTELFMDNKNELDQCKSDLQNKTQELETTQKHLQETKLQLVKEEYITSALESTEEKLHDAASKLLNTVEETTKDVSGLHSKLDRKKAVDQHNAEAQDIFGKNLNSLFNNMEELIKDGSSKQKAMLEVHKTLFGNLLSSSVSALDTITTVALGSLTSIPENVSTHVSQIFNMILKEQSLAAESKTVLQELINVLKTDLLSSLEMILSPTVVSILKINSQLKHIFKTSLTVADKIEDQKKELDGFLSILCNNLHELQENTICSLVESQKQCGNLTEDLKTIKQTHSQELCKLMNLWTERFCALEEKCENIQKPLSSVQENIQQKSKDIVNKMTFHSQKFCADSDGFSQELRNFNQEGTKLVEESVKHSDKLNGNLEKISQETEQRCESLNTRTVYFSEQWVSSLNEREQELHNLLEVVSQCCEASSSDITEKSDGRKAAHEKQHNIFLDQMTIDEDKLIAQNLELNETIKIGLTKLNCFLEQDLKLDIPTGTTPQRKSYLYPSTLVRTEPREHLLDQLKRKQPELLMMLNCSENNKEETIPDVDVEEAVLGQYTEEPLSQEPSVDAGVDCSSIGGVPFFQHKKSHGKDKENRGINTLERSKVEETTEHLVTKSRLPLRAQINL

Caspase-3 = molecular target: T2, Caspase-3 (Homo sapiens, UniProt P42574); test: Inhibitory concentration towards caspase-3 induction in human A2780 ovarian carcinoma cells; type: functional, cell-based
T2 sequence (P42574 whole entry): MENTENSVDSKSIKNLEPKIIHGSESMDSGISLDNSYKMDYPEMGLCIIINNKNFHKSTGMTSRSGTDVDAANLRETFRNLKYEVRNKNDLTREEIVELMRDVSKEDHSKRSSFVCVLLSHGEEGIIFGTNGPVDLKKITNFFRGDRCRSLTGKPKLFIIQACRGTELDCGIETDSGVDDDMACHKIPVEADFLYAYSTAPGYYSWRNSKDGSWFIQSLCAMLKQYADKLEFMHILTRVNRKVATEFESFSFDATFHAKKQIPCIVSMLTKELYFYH
How it was run: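 A2780 human ovarian carcinoma cells were treated with compound. Caspase-3 activation, used as an apoptosis marker, was then measured in cell lysates with a fluorescent kit that reads release of the AFC fluorophore from DEVD-AFC substrate. The value is a concentration giving 50% of caspase-3 induction.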

Row | Compound | pIC50 [1] | pIC50 (Caspase-3)
1 | CC(=O)N1N=C(c2c(F)cccc2F)CC1c1ccccc1 (configuration not stated) | 4.96 | –
2 | COc1ccccc1C1=NN(C(C)=O)C(c2ccccc2)C1 (configuration not stated) | < 4.30 | –
3 | CC(=O)N1N=C(c2ccccc2Br)CC1c1ccccc1 (configuration not stated) | 4.63 | –
4 | O=C(c1ccccc1)N1N=C(c2ccccc2Cl)CC1c1cccc(O)c1 (configuration not stated) | 4.87 | –
5 | CC(=O)N1N=C(c2ccccc2Cl)CC1c1cccc(O)c1 (configuration not stated) | 6.35 | –
6 | CC(=O)N1N=C(c2ccc(Cl)cc2Cl)CC1c1ccccc1 (configuration not stated) | 4.42 | –
7 | CC(C)C(=O)N1N=C(c2ccccc2Cl)CC1c1cccc(O)c1 (configuration not stated) | 5.96 | –
8 | CCOC(=O)C1=C(C)NC(=S)N[C@H]1c1cccc(O)c1 [S-MENASTROL] | 5.00 | –
9 | CCC(=O)N1N=C(c2ccccc2Cl)CC1c1cccc(O)c1 (configuration not stated) | 5.92 | –
10 | CC(=O)N1N=C(c2cc(F)cc(F)c2)CC1c1ccccc1 (configuration not stated) | < 5.30 | –
11 | CC(C)(C)C(=O)N1N=C(c2ccccc2Cl)CC1c1cccc(O)c1 (configuration not stated) | 6.34 | –
12 | CC(=O)N1N=C(c2cccc(F)c2F)CC1c1ccccc1 (configuration not stated) | 4.90 | –
13 | CS(=O)(=O)N1N=C(c2cc(F)ccc2F)CC1c1ccccc1 (configuration not stated) | 5.74 | –
14 | CC(=O)N1N=C(c2cc(F)ccc2F)C[C@H]1c1cccc(O)c1 | 7.59 | 7.82
15 | CC(=O)N1N=C(c2cccc(Cl)c2)CC1c1ccccc1 (configuration not stated) | 5.01 | –
16 | CC(=O)N1N=C(c2ccccc2)CC1c1ccccc1 (configuration not stated) | < 4.30 | –

Row | Compound | pIC50 [1] | pIC50 (Caspase-3)
17 | CNC(=O)N1N=C(c2cc(F)ccc2F)CC1c1ccccc1 (configuration not stated) | 5.51 | –
18 | CC(=O)N1N=C(c2ccccc2C(F)(F)F)CC1c1ccccc1 (configuration not stated) | < 4.30 | –
19 | NCCCC(=O)N1N=C(c2ccccc2Cl)CC1c1cccc(O)c1 (configuration not stated) | 5.22 | –
20 | CC(=O)N1N=C(c2ccccc2Cl)CC1c1ccccc1 (configuration not stated) | 5.44 | –
21 | CC(=O)N1N=C(c2cc(F)ccc2F)CC1c1cccs1 (configuration not stated) | 5.74 | –
22 | CC(=O)N1N=C(c2ccc(Cl)cc2)CC1c1ccccc1 (configuration not stated) | < 4.30 | –
23 | CN(C)C(=O)N1N=C(c2cc(F)ccc2F)CC1c1ccccc1 (configuration not stated) | 7.08 | –
24 | CC(=O)N1N=C(c2ccccc2)CC1c1cccc(O)c1 (configuration not stated) | 5.16 | –
25 | CN1N=C(c2ccccc2Cl)CC1c1cccc(O)c1 (configuration not stated) | < 4.30 | –
26 | CC(=O)N1N=C(c2ccccc2F)CC1c1ccccc1 (configuration not stated) | 5.44 | –
27 | CC(=S)N1N=C(c2cc(F)ccc2F)CC1c1ccccc1 (configuration not stated) | 6.60 | –
28 | COC(=O)N1N=C(c2ccccc2Cl)CC1c1cccc(O)c1 (configuration not stated) | < 4.30 | –
29 | CC(=O)N1N=C(c2ccccc2C)CC1c1ccccc1 (configuration not stated) | 4.34 | –
30 | CC(=O)N1N=C(c2cc(F)ccc2F)CC1c1cccc(O)c1 (configuration not stated) | 7.29 | –
31 | CC(=O)N1N=C(c2cc(F)ccc2F)CC1c1ccccc1 (configuration not stated) | 7.03 | –
